A short description of data set [1]: Drug uptake in mouse brain assessed as standardized uptake value measured after 2 mins. Format: ADME, tissue-based. The following applies: in vivo. In a few lines: (§1)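 Mouse dynamic PET. Tracer at 6.33–14.42 nmol/kg given by tail-vein injection; 60 min scan started 1 min later. Data expressed as SUV, i.e. decay-corrected regional radioactivity normalized to injected dose and body weight. Blocking: MAGLi432 at 5 mg/kg in DMSO/Tween80/saline 1/1/8, injected 5 min before tracer.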

A short description of data set [2]: Lipophilicity, logD of the compound at pH 7.4 by shake flask assay. Format: physicochemical. The note with it: buffer.
Data set [3] in a line: Drug uptake in Mdrla/b-Bcrp KO mouse. The class given is ADME. The following applies: in vivo. The gist of the method: as §1
A short description of data set [4]: Drug uptake in rat brain striatum. The class given is ADME, tissue-based. The following applies: in vitro.
Data set [5] can be described thus: Drug uptake in mouse brain assessed as maximum standardized uptake value measured after 60 mins. Format: ADME, tissue-based. The following applies: in vivo, 1 h. The gist of the method:
as §1

The nature of data set [6]: Drug uptake in MAGL knock out mouse. Format: ADME. The following applies: in vivo. The gist of the method:
as §1

The nature of data set [7]: Drug uptake in rat brainstem. Format: ADME, tissue-based. The note with it: in vitro.
Data set [8] is described as follows: Drug uptake in rat brain hippocampus. Format: ADME, tissue-based. The following applies: in vitro.
The nature of data set [9]: Drug uptake in wild type mouse after 20 mins. The class given is ADME. The following applies: in vivo. The gist of the method:
as §1

Data set [10] can be described thus: Drug uptake in rat brain in presence of SAR127303. Format: ADME, tissue-based. The following applies: in vitro.
Data set [11] can be described thus: Drug uptake in rat brain in presence of PF-06795071. The class given is ADME, tissue-based. The following applies: in vitro.
A short description of data set [12]: Drug uptake in rat brain cerebellum. The class given is ADME, tissue-based. The following applies: in vitro.
A short description of data set [13]: Drug uptake in Mdrla/b-Bcrp KO mouse pretreated with MAGLi432. The class given is ADME. The note with it: in vivo. The gist of the method: as §1
Data set [14] in a line: Drug uptake in rat brain cortex. The class given is ADME, tissue-based. The following applies: in vitro.
Data set [15] can be described thus: Drug uptake in rat brain thalamus. The class given is ADME, tissue-based. The following applies: in vitro.

On to `O=C1CO[C@H]2CCN([11C](=O)N3CC(OCc4ccc(C(F)(F)F)cc4Cl)C3)C[C@H]2N1`, for which the SUV in [1] is given as 0.72.

For the molecule `O=C1CO[C@H]2CCN([11C](=O)N3CC(CCc4c(F)cccc4C(F)(F)F)C3)C[C@H]2N1`, the SUV in data set [1] was determined as 1.67. The molecule further displayed a logD in [2] of 2.65. The Drug uptake entry in data set [3] was “Active”; in [4], “Active”; in [6], “Not Active”; in data set [7] it was “Not Active”; in data set [8], “Active”; in data set [9], “Active”. In addition, the Drug uptake result in [10] is reported as “Not Active”; in data set [11], “Not Active”; in data set [12], “Active”; in [13] it was “Not Active”; in data set [14], “Active”; in [15], “Active”. Besides, the SUVmax in data set [5] came to 0.4.

Values taken from ChEMBL document CHEMBL5352430, “Multi-parameter optimization: Development of a morpholin-3-one derivative with an improved kinetic profile for imaging monoacylglycerol lipase in the brain” (Eur J Med Chem, 2022).
